Bioassay records: PubChem, several laboratories
Lmaj promast = Leishmania major promastigote growth inhibition, primary screen. Leishmania major promastigotes, resazurin fluorescence viability. inhibition, % at 10 µM. hit rate 9% among 200,000. AID 1063, 2008;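 also: promastigotes grown with compound for 44 hours at 28 °C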
Wee1 degr inh = Wee1 degradation inhibitors, primary screen, cell-based, HeLa, Wee1K328M-luciferase, luminescence; HeLa Luc-Wee1K328M stability; 100% = proteasome inhibitor MG132 effect; reporter increase, % at 5 µM; hit rate 1.2% among 220,000; AID 1321, 2008;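 active = activation above the mean of all tested compounds plus 3 SD, set per screening run, cut at about 8.8% in these data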;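 also: cells exposed to compound for 20 h before luminescence read; 0% = DMSO alone and 100% = MG132 at 30 µM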
Target sequence (P30291 whole entry K328M): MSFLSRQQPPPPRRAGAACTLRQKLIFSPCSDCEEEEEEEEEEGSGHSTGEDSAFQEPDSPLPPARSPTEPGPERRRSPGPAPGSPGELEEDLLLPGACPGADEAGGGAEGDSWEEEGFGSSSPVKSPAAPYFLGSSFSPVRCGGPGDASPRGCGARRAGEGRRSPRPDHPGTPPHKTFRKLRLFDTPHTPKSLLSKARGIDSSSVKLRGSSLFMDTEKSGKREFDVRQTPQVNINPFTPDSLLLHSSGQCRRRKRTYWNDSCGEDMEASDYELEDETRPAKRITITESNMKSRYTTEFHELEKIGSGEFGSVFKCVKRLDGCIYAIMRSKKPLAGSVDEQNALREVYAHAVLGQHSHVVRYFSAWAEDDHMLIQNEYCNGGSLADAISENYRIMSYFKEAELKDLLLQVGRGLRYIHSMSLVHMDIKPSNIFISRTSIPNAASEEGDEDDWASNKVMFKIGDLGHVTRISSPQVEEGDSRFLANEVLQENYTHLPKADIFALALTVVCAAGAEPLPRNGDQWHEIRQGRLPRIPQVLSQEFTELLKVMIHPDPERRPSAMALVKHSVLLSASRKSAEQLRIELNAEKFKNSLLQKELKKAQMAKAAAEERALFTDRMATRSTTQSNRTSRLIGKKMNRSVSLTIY
Rad51 HR inh = human RAD51 strand exchange inhibitors, primary screen, biochemical, fluorescence; hit rate 0.085% among 200,000; inhibition, % at 10 µM; AID 1385, 2008; hRad51 DNA strand exchange, fluorescence dequenching; DNA repair protein RAD51 homolog 1 (Homo sapiens), Q06609;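 active = inhibition above 40% at the single screening dose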;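 also: 0% = DMSO control wells and 100% = blanks with heterologous ssDNA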
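Test system: preformed human Rad51 ssDNA filaments; also added: Donor/quencher-labelled 47-bp dsDNA substrate; doses: 10 µM final, single point; times: 37 °C 15-min filament assembly, 30-min compound preincubation, 15-min exchange; detection: FRET fluorescence dequenching, excitation 485 nm, emission 520 nm; read-out basis: Fluorescence-based percent inhibition, control- and blank-normalised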
Arbovirus anti = antivirals against arbovirus infection, primary screen, cell-based, full library, 10K replicate subset. arbovirus infection cell-based antiviral screen. inhibition, % at 10 µM. hit rate 0.37% among 200,000. AID 1251, 2008; in the data active = inhibition above about 30%
PKD1 inh = inhibitors of human PKD1 kinase, biochemical, fluorescence polarization; Serine/threonine-protein kinase D1 (Homo sapiens), Q15139; PKD1 kinase fluorescence polarization assay; inhibition, % (concentration not given with the values); hit rate 0.056% among 200,000
CHOP inhibitor = inhibitors of CHOP promoter induction, primary screen, cell-based, unfolded protein response, luciferase reporter | hit rate 3.8% among 220,000 | CHO-K1 CHOP-promoter luciferase, tunicamycin-induced, 15-18 h | inhibition, % at 10 µM;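 active = compounds that reduced the stress-induced luciferase reporter signal by more than about 70% of percent inhibition, limit read from the data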;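 also: 0% = tunicamycin plus vehicle and 100% = wells without tunicamycin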
Active calls of the source: *; . = no result given. The list is not random: actives were taken first. Their share in the collection is about 12%. Rule as the data show it, unless noted: active = inhibition above about 50%; inactive = the rest.

SMILES	Lmaj promast	Wee1 degr inh	Rad51 HR inh	Arbovirus anti	PKD1 inh	CHOP inhibitor
C=CCNC(=S)N(CC=C)C1CCS(=O)(=O)C1 (stereo unspecified)	-7	0	.	0	-4	-7
CCC(=O)N(Cc1ccc(S(N)(=O)=O)cc1)C1CC(=O)N(c2ccccc2)C1=O (stereo unspecified)	-7	-2	-38	-3	-2	13
Cc1c(F)cccc1NS(=O)(=O)c1ccc2c(c1)c(=O)n(C)c(=O)n2C	14	2	.	-2	-3	2
CC(C)c1ccccc1NC(=O)COC(=O)CCN1C(=O)/C(=C\C=C\c2ccccc2)SC1=S	-6	-2	-18	-8	-5	75*
COCC(C)n1c(-c2ccc3c(c2)NC(=O)CO3)csc1=Nc1ccc(OC(F)F)cc1 (stereo unspecified)	-1	-3	7	5	-6	89*
Cc1ccc(-c2csc3ncnc(NS(=O)(=O)c4ccc(Cl)cc4)c23)cc1	0	0	-6	46*	-5	-68
CC(=O)c1ccc(-c2ccc(C(=O)NC3CCCCCC3)o2)cc1	15	-3	18	-17	-8	20
CCCn1c2c(c(O)c(C(=O)Nc3nccs3)c1=O)CCCC2	4	3	7	-5	-7	-21
CC(C)(C)c1ccc(C(=O)c2c[nH]c(C(=O)NCCc3ccccn3)c2)cc1	-4	-2	9	0	-3	7
Cc1cc(NC(=O)c2ccc(C#N)cc2)on1	-1	-2	-5	-3	1	7
Fc1cccc(Nc2nc(-c3ccncc3)nc3ccccc23)c1	61*	0	-2	7	-7	-10
CC(Oc1ccc(F)cc1)C(=O)Nc1ccc2ccccc2c1 (stereo unspecified)	-5	1	-1	9	-2	12
O=C(COc1ccc(Cl)cc1)Nc1ncc([N+](=O)[O-])s1	11	3	-6	30*	0	33
COc1ccc(S(=O)(=O)N(CC(C)C)CC(C)C)c2cccnc12	72*	3	-2	-1	-3	17
CCc1ccc(CNCc2cccnc2)cc1	90*	-1	-6	1	-6	10
CN(C)S(=O)(=O)c1cccc(NC(=O)COC(=O)CNC(=O)c2ccccc2F)c1	.	-1	0	.	.	16
Cc1cc(NCc2ccccc2)nc2ccccc12	53*	2	-4	-2	4	18
CCOC(=O)C1CCN(Cc2ccc(F)c(F)c2)CC1	80*	-1	-2	5	-3	40
Oc1ccccc1CNc1ccc2c(c1)OCCO2	2	0	.	-5	-5	-4
O=C(CNC(=S)N(Cc1ccccc1)Cc1cccs1)NCc1ccc(F)cc1	20	2	-1	-19	4	13
O=C(Nc1ccccc1)N1CCCCC1c1cccnc1 (stereo unspecified)	77*	-2	7	-4	0	26
CC(=O)/C=C1\N(C)c2ccc(C)cc2C1(C)C	91*	-4	-3	15	-4	36
COc1cc(-c2nnc3n(CCc4ccccc4)c(=O)c4ccccc4n23)cc(OC)c1OC	72*	0	1	3	2	-7
CCOC(=O)c1c(CN2CCN(C)CC2)n(C)c2cc(Br)c(OC)cc12	100*	0	2	-22	-11	-57
COc1ccc(N(CC(=O)Nc2cccc(C(F)(F)F)c2)S(C)(=O)=O)cc1	3	1	2	-6	-2	13
SMILES	Lmaj promast	Wee1 degr inh	Rad51 HR inh	Arbovirus anti	PKD1 inh	CHOP inhibitor
O=C(Nc1nc2ccccc2n1CCOc1ccccc1)c1ccco1	62*	1	-1	-8	-2	20
COc1ccc(S(=O)(=O)Nc2ccccc2C(=O)NC(C)(C)C)cc1OC	-8	-2	3	5	-7	26
Cc1cccc(N2CCN(C(=O)C3CCCCC3)CC2)c1C	6	-1	1	-1	-6	96*
CC(=C/c1ccco1)/C=N/NC(=O)CSc1nnc(SCc2ccc(C)cc2)s1	-8	1	-8	0	-3	80*
COc1ccc(/C=N/n2cc(-c3ccc(OC)cc3)nc2N)cc1	93*	-2	-10	-8	-2	70*
c1ccc(-c2cc(-c3nnc4n3N=C(c3ccc5ccccc5c3)CS4)[nH]n2)cc1	55*	2	0	-24	-11	-14
CCN(CC)C(=O)c1ccc2c3c(cccc13)C(=O)N(CCc1ccc(OC)c(OC)c1)C2=O	-2	-2	4	5	5	32
COc1cccc(C2NC(=O)c3ccccc3O2)c1OCc1ccccc1F (stereo unspecified)	84*	-3	0	2	2	34
C[C@H]1[C@H](C)CC[C@]2(C(=O)O)CC[C@]3(C)C(=CC[C@@H]4[C@@]5(C)CC[C@H](O)C(C)(C)[C@@H]5CC[C@]43C)[C@H]12	.	.	-5	.	.	73*
CCOC(=O)Cc1cc(-c2ccc(OC)cc2)nc2ccc3ccccc3c12	99*	1	-1	2	-5	23
COc1ccc(-c2nn(C)c(=O)c3ccccc23)cc1NC(=O)Cn1nc(C)c2ccccc2c1=O	100*	3	-2	-11	0	40
COCCN(C(=O)Nc1ccccc1)C(C)c1cccnc1 (stereo unspecified)	9	4	-7	-2	-3	17
CCOC(=O)CNC(=O)N1CCCC(C(=O)c2cccc(Cl)c2)C1 (stereo unspecified)	-5	0	-4	3	-5	-12
COc1ccc2nc(N3CCCC(C(=O)NCCCN4CCN(C)CC4)C3)sc2c1 (stereo unspecified)	64*	0	-5	-3	-12	21
CCOc1cc(CNc2ccc3c(c2)OCCO3)cc(Br)c1OC	1	1	-7	-7	5	29
CCCCNCCOCCOc1ccc(F)cc1	92*	1	-2	1	1	-25
CC(CNC(=O)C(=O)NC(C)CCc1ccccc1)Cc1ccccc1 (stereo unspecified)	-1	3	-2	-20	-10	38
Cc1ccc(OCCn2c(=O)n(C)c3ccccc32)cc1	6	-3	0	-13	-4	-32
CC1SC(C)C(=O)N(CC(=O)Nc2ccc([N+](=O)[O-])cc2)C1=O (stereo unspecified)	-7	1	5	7	-3	17
Cc1c(CCOC(=O)C23CC4(C)CC(C)(CC(C)(C4)C2)C3)sc[n+]1CC(=O)c1ccccc1	23	-2	-64	-22	2	3
Cc1ccc(C(=O)N2CC3(C(C)C)CN(C(=O)c4ccc(C)cc4)CC(C(C)C)(C2)C3=O)cc1	95*	0	-6	1	-10	17
CC(Cc1cccs1)NC(=S)Nc1ccccc1 (stereo unspecified)	60*	-1	-4	14	-5	-11
